Results taken from publication PMC9290826 (Chemmedchem, 2021).
In brackets after ≈: the same amount, converted by molar mass. Several values for one entry are separate records, joined by “and”; a condition that tells them apart may be missing. Equal values may be shown once.

Tests used:
Test in all cases: Antibacterial screening, broth dilution MIC
Format in all cases: cell-based
[1] = tested on: Staphylococcus aureus MRSA (DSM 11822, ICB 25701); details: for Mean MIC ± standard error: MRSA, TSY medium, 20 h at 37 °C, absorbance 600 nm, n=3‐13
How it was run: (§1)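 Test compound serially diluted from 64 μg/ml, inoculum 2–8×10^5 CFU/ml, duplicate wells. Incubated 20 h at 37 °C, then absorbance read at 600 nm. MIC derived by curve fitting over three independent experiments. Positive controls: linezolid for S. aureus, ciprofloxacin for the others.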

[2] = tested on: Pseudomonas aeruginosa PA7 (DSM 24068); details: for Mean MIC ± standard error: P. aeruginosa PA7, MHB medium, 20 h at 37 °C, absorbance 600 nm, n=3‐13
How it was run: (§2)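 Broth microdilution in MHB (21 g/L Müller Hinton, pH 7.4). Test compound serially diluted from 64 μg/ml, inoculum 2–8×10^5 CFU/ml, duplicate wells. Incubated 20 h at 37 °C, then absorbance read at 600 nm. MIC derived by curve fitting over three independent experiments. Positive controls: amikacin for P. aeruginosa, ciprofloxacin for the others.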

[3] = tested on: Acinetobacter baumannii (DSM 30007, ATCC 19606); details: A. baumannii, MHB medium, 20 h at 37 °C, absorbance 600 nm, n=3‐13
How it was run: as §2

[4] = tested on: Enterococcus faecium (DSM 20477, ATCC 19434); details: E. faecium, TSY medium, 20 h at 37 °C, absorbance 600 nm, n=3‐13
How it was run: as §1

[5] = tested on: Escherichia coli (DSM1116, ATCC 9637); details: E. coli, TSY medium, 20 h at 37 °C, absorbance 600 nm, n=3‐13
How it was run: as §1

[6] = tested on: Klebsiella pneumoniae (DSM 11678, ATCC33495); details: K. pneumoniae, MHB medium, 20 h at 37 °C, absorbance 600 nm, n=3‐13
How it was run: as §2

Compound	Mean MIC ± standard error [1] [µM]	Mean MIC ± standard error [2] [µM]	Mean MIC ± standard error [3] [µM]	Mean MIC ± standard error [4] [µM]	Mean MIC ± standard error [5] [µM]	Mean MIC ± standard error [6]	MIC ([2]; Pseudomonas aeruginosa, DSM24068, 20 h, read-out: Mean MIC ± standard error) [µM]	MIC ([1]; Staphylococcus aureus, DSM11822|MRSA, 20 h, read-out: Mean MIC ± standard error) [µM]
CCn1[c](=[Au-2][Cl])n(CC)c2ccccc21 [2 b]	0.8 ± 0.4	118.0 ± 43.1	8.4 ± 2.4	1.2 ± 0.0	39.3 ± 0.0	65.6 µM and 65.6 ± 32.1 µM		
CCn1[c](=[Au-2]([Cl])([Cl])[Cl])n(CC)c2ccccc21 [2 c]	1.1 ± 0.0	>30	3.5 ± 1.2	4.2 ± 0.0	39.1 ± 25.6	16.8 µM and 16.8 ± 0.0 µM		
NCC[C@H](O)C(=O)N[C@@H]1C[C@H](N)[C@@H](O[C@H]2O[C@H](CN)[C@@H](O)[C@H](O)[C@H]2O)[C@H](O)[C@H]1O[C@H]1O[C@H](CO)[C@@H](O)[C@H](N)[C@H]1O [amikacin, reference compound]							6.9 ± 7.3 (≈ 4.04 µg/mL)	
CC(=O)OC[C@H]1O[C@@H]([S-])[C@H](OC(C)=O)[C@@H](OC(C)=O)[C@@H]1OC(C)=O.CCP(CC)CC.[Au+] [auranofin, reference compound]	<0.2	>30	7.8 ± 7.1	0.6 ± 0.2	>30	>30 µM		
CC(=O)NC[C@H]1CN(c2ccc(N3CCOCC3)c(F)c2)C(=O)O1 [linezolid, reference compound]								2.8 ± 1 (≈ 0.945 µg/mL)
